A selection: hits, their analogues and other compounds. The true share with any hit is near 2.3%.
Arrestin-AP2 inh: inhibitors of human beta-arrestin and AP2 interaction; FITC-arrestin peptide / GST-AP2 beads, flow cytometry; AP2 beta2 appendage carries R879A mutation; inhibition, % at 10 µM; 340,000 compounds, 0.31% hits;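 active = inhibition above a set limit, near 3 SD of compounds lacking own fluorescence, cut at about 54% in these data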;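 note: plate controls were DMSO wells for no effect and 5 µM unlabelled arrestin peptide for full effect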
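System: GST-AP2 R879A glutathione beads. Medium: PBS with 0.05% Tween 20 and 0.1% BSA. Also added: FITC-arrestin peptide, 50 nM. Incubation: 12 min plus 1 h, RT. Measured by: high-throughput flow cytometry of beads, ex 488, em 535 nm. Evaluation: percent drop in bead-associated FITC signal.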
MEKK3 PB1 HTS: MEKK3-MEK5 PB1 interaction, increase or decrease; bead-based flow cytometry, Alexa488-MEK5 binding to MEKK3; actives lie on both sides; 0 = blocked by unlabeled MEK5, 100 = vehicle; Q99759; binding response (% of control), % at 10 µM; 290,000 compounds, 1.4% hits;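 active = binding response more than 3 SD above or below the average of its plate-row segment, actives on both sides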;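 note: Alexa488 bead fluorescence after subtracting the streptavidin-only scavenger bead signal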
MEKK2 WT-MEK5: raises or lowers MEK5 binding to wildtype human MEKK2 PB1 domain; Q9Y2U5; bead flow cytometry, Alexa488-MEK5 binding to MEKK2 WT; actives lie on both sides; binding response (% of control), % at 10 µM; 290,000 compounds, 1.1% hits; AID 1531; in the data active = binding response below about 67% or above about 130%
MEKK2 mut-MEK5: signal of MEK5 binding to mutant human MEKK2 PB1 domain | bead flow cytometry, Alexa488-MEK5 binding to MEKK2 mutant | 290,000 compounds, 0.35% hits | percent response, % at 10 µM; in the data active = percent response above about 24%, passing the limit was not always enough
Arr-AP2 CP1: inhibitors of human beta-arrestin and AP2 interaction; inhibition, % at 10 µM; AID 504908; GST-AP2 beads, FITC arrestin peptide binding, flow cytometry; GST-fused beta2-adaptin appendage, R879A mutant; shares compounds with Arrestin-AP2 inh; 1,300 compounds, 2% hits;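 active = inhibition above a set limit, roughly 3 SD of non-fluorescent compound noise, cut at about 38% in these data; inactive = inhibition at or below that limit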;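 note: loss of bead fluorescence from 50 nM FITC arrestin peptide bound to appendage; 0% = negative control wells and 100% = excess unlabelled arrestin peptide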
Target sequence (P63010 whole entry, looked up, the tested form may be a part, one chain of several): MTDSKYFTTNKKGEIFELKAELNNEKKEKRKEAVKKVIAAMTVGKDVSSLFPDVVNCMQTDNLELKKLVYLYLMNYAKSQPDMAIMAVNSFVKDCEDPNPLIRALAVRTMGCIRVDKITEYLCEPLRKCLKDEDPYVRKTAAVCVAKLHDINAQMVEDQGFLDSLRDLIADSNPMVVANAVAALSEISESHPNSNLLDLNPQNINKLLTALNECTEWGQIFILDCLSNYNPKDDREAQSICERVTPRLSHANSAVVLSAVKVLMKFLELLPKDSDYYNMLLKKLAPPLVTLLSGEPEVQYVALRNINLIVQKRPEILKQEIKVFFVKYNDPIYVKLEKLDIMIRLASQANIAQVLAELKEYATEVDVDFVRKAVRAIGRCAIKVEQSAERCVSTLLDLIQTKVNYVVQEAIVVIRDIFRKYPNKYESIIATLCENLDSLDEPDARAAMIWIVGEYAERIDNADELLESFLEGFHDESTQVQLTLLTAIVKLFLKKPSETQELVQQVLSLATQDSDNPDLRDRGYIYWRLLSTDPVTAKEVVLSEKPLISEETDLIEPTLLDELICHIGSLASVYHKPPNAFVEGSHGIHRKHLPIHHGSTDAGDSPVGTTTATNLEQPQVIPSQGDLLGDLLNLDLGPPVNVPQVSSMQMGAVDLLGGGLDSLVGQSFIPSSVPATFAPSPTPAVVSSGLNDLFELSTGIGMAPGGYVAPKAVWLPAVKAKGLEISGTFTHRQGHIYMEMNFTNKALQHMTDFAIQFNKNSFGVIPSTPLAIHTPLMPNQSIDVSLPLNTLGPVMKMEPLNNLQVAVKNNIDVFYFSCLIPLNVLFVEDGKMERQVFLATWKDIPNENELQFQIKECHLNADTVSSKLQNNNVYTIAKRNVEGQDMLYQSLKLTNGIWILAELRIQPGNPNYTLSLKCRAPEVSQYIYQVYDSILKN
GST-FITC bead: disrupts GST binding to glutathione beads, arrestin-AP2 artifact; shares compounds with Arrestin-AP2 inh; GST-fluorescein binding to GSH beads, fluorescence, counter-screen; inhibition, % at 10 µM; 1,300 compounds, 2% hits; AID 588338;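 active = inhibition above 50%, about 3 SD of the inhibition seen with non-fluorescent compounds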;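 note: fluorescein maleimide labelled GST captured on 4 micron glutathione beads; higher means more loss of bead fluorescence from quenching or blocked binding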
* = called active by the depositor; · = no result shown.

SMILES	Arrestin-AP2 inh	MEKK3 PB1 HTS	MEKK2 WT-MEK5	MEKK2 mut-MEK5	Arr-AP2 CP1	GST-FITC bead
O=C1CCC(=O)N1CCC(c1ccc(F)cc1)c1ccco1 (configuration not stated)	31	104	100	5	·	·
CC(=O)N/N=C\c1ccccc1OC/C=C/c1ccccc1	58*	99	101	1	-12	-5
COc1ccc(NC(=O)c2c[nH]n3c(=O)cc(C4CCN(C(=O)OC(C)(C)C)CC4)nc23)cc1Cl	7	97	82	-18	·	·
COc1ccc(S(=O)(=O)N2CCOCC2)cc1NS(=O)(=O)c1ccc(F)c(F)c1	14	·	·	·	·	·
CC(C)(C)c1ccccc1OCC(=O)NCc1ccccc1	64*	100	103	2	4	-8
COc1ccc(C(=O)N(C)Cc2ccc(C)o2)cc1OC1CCN(C(C)=O)CC1	61*	101	102	-4	0	-5
CC(C)(C)c1ccc(-c2nnc(NC(=O)c3ccccc3)s2)cc1	-16	97	91	-4	·	·
Cc1cn(-c2cc(NC(=O)c3ccc(C)c(NC(=O)c4cccc(-c5cn[nH]c(=O)c5)c4)c3)cc(C(F)(F)F)c2)cn1	13	103	106	-1	·	·
Cc1ccccc1CN1CCN(C(=O)c2ccc(S(=O)(=O)NCc3ccco3)cc2)CC1	9	·	·	·	2	-1
CCOc1ccccc1NC(=O)c1ccc(F)c(S(=O)(=O)N2CCC3(CC2)OCCO3)c1	61*	103	108	6	-21	-6
CCN(C(=O)Cn1cnc2c1c(=O)n(C)c(=O)n2C)C1CCCCC1	61*	·	·	·	-2	-12
O=S1(=O)N=C(N(CCO)/N=C/c2ccccc2)c2ccccc21	60*	98	101	3	2	28
O=C(N/N=C/c1ccsc1)c1ccccn1	10	99	91	-2	·	·
COc1cc(C(=O)Nc2cc3c(cc2N2CCCCC2)n(C)c(=O)n3C)cc(OC)c1OC	-12	101	101	-2	4	-2
COc1ccccc1NS(=O)(=O)c1ccc(C)c(C(=O)NCC2(N(C)C)CCCCC2)c1	6	·	·	·	3	-4
CC(=O)N/N=C\c1cccc(OC/C=C/c2ccccc2)c1	58*	105	101	1	-16	0
COc1ccc(-c2cc(C(F)(F)F)nc(N3CCOCC3)n2)cc1	2	100	102	8	·	·
CCOc1cc(C(=O)Nc2cc3c(cc2N2CCCC2)n(C)c(=O)n3C)cc(OCC)c1OCC	15	97	91	-6	5	3
Cc1cc(NC(=O)c2cccs2)n(-c2nc3ccccc3[nH]2)n1	76*	99	97	-3	-7	3
O=C(Nc1ccc(Cl)cc1)Nc1cnccn1	10	98	98	-8	16	5
CSc1nc(N)c(NC(=O)c2ccc(Br)o2)c(=O)[nH]1	0	105	109	10	·	·
CCCCC(c1nnnn1CC1CCCO1)N1CCN(c2cccc(C)c2C)CC1 (configuration not stated)	-2	104	109	18	·	·
CCn1cnc2cc(NS(=O)(=O)c3ccc(OC)c(OC)c3)ccc21	61*	99	102	0	2	-5
Cc1cccc(C(=O)OCC(=O)c2c(N)n(CC(C)C)c(=O)n(C)c2=O)c1O	-10	·	·	·	-8	-5
Nc1ccccc1Nc1ccccc1	9	102	101	1	·	·
SMILES	Arrestin-AP2 inh	MEKK3 PB1 HTS	MEKK2 WT-MEK5	MEKK2 mut-MEK5	Arr-AP2 CP1	GST-FITC bead
CCn1c(=O)n(CC)c2cc(N3CCCC3)c(NC(=O)c3ccc(C)c([N+](=O)[O-])c3)cc21	70*	103	109	3	0	-7
O=C(Nc1cc([N+](=O)[O-])ccc1Cl)c1ccc2c(c1)OCO2	89*	99	100	-4	-10	3
Nc1ccc(Nc2ccccc2)c(Cl)c1	71*	73	76	-6	1	8
Cc1cc(C)nc(NS(=O)(=O)c2ccccc2)n1	3	104	100	1	·	·
CCOC(=O)c1c(-c2cccs2)csc1NC(=O)CN1CC(C)OC(C)C1 (configuration not stated)	72*	107	106	3	6	-3
O=C(COc1ccccc1Cl)N(Cc1cccs1)C1CCS(=O)(=O)C1 (configuration not stated)	58*	101	96	-4	19	-7
CCOC(=O)C1=C(COC(=O)C(C)(C)Oc2ccc(Cl)cc2)NC(=O)NC1C (configuration not stated)	19	·	·	·	-6	-5
CC(C)COc1ccc(C(=O)NC(=S)Nc2ccc(CN3CCOCC3)cc2)cc1	103*	91	102	-1	13	36
CN(C)CCNC(=O)/C(=C/c1ccc(-c2ccc(Cl)cc2)o1)NC(=O)c1ccccc1	-16	100	111	3	·	·
CCN(CC)CCN(Cc1cc2cc3c(cc2[nH]c1=O)OCCO3)C(=O)NC1CCCCC1	5	94	98	-1	8	-8
CCOC(=O)C1CCCN(S(=O)(=O)c2ccc(S(=O)(=O)N3CCCC3)cc2)C1 (configuration not stated)	-12	·	·	·	·	·
C=CCNc1nc(C(=O)OC(C)C(=O)c2ccc(C)cc2)cs1 (configuration not stated)	57*	·	·	·	-10	-4
OC1(C#CCN2CCCC2)CCCCC1	-4	98	102	1	·	·
CC(C)c1ccc(NC(=O)c2ccccc2NC(=O)C2CCCCC2C(=O)O)cc1 (configuration not stated)	54*	105	107	-2	-6	-6
COc1ccc(S(=O)(=O)N2CCOCC2)cc1NC(=O)c1cc(=O)[nH]c2ccccc12	-2	·	·	·	-15	-2
COc1cc(/C=C/c2ccc3cccc(OC)c3n2)c(OC(C)=O)c([N+](=O)[O-])c1	1	98	93	-2	·	·
Cc1ccc(Cl)cc1N1CCN(S(=O)(=O)c2ccc3c(c2)CC(=O)N3C)CC1	15	99	99	-8	·	·
CCOC(=O)C1=C(COC(=O)Cc2ccccc2)NC(=O)NC1C (configuration not stated)	9	102	104	7	20	-8
O=C(COC(=O)/C=C/c1ccccc1[N+](=O)[O-])NNC(=O)c1ccc(F)cc1	-6	·	·	·	·	·
c1ccc(-c2nc(N3CCOCC3)sc2-c2ccccc2)cc1	15	102	102	5	·	·
CS(=O)(=O)N1CCN(C(=O)c2cc(-c3cccnc3)nc3ccc(Br)cc23)CC1	64*	101	108	7	-15	-6
O=C(NCC1(N2CCOCC2)CCCCC1)c1cccc(S(=O)(=O)Nc2ccc(F)cc2)c1	-8	·	·	·	-2	-1
Cc1c(N(C(=O)c2cnccn2)C2(C(=O)NC3CCCC3)CCCCC2)c(=O)n(-c2ccccc2)n1C	56*	104	106	3	2	-9
CCOC(=O)C1=C(COC(=O)CCOc2ccc(OC)cc2)NC(=O)NC1C (configuration not stated)	-9	·	·	·	-1	-12
Cc1cc(NC(=O)c2sccc2C)n(-c2nc3ccccc3[nH]2)n1	8	99	97	-9	-6	1
